Measured values gathered from unrelated publications.
Each line is one published result; the experiments were not run side by side.
Effect on: cell growth or viability

COc1ccc(CNC[C@@](C)(O)[C@@H]2CC[C@@H](C)C[C@H]2OCc2ccccc2)cc1 — inhibition (HeLa; MTT; 30 µM; 72 h): 98.9%
O=C(C=Cc1ccccc1)Nc1cc(-c2ccnc(N3CCC(O)CC3)c2)ccn1 — inhibition (HeLa; MTT; 5 µM): 75.2%
C[C@@H]1CC[C@@H]([C@](C)(O)Cn2cnc3ccccc32)[C@H](OCc2ccccc2)C1 — inhibition (HeLa; MTT; 10 µM; 72 h): 32.1%
CC1(C)CCC2(CC1)N[C@@H](C(=O)N[C@@H]1CC[C@@H](C(N)=O)OC1)[C@H](c1ccnc(Cl)c1F)[C@]21C(=O)Nc2cc(Cl)ccc21 — GI50 (U2OS; resazurin; 72 h): > 1000 nM
C[C@@H]1CC[C@@H]([C@](C)(O)CNCc2cccc(F)c2)[C@H](OCc2ccccc2)C1 — inhibition (HeLa; MTT; 10 µM; 72 h): 72.5%
Cc1cccc(/C=C/C(=O)Nc2cc(-c3ccnc(N4CCC(O)CC4)c3)ccn2)c1 — inhibition (HeLa; MTT; 5 µM): 74.2%
C=C(C)[C@@H]1CC[C@@H](C)C[C@H]1OCc1ccc(OC)cc1 — inhibition (HeLa; MTT; 30 µM; 72 h): 54%
Cc1cccc(/C=C/C(=O)Nc2cccc(-c3ccnc(N4CCC(CO)CC4)c3)c2)c1 — inhibition (HeLa; MTT; 5 µM): 56.2%
Cc1nc(Nc2ccc3c(c2)CC(=O)N3)c2ccccc2n1 — IC50 (H22; MTT): 10400 nM
C[C@@H]1CC[C@@H]([C@](C)(O)CNCc2cccc3ccccc23)[C@H](OCc2ccccc2)C1 — inhibition (HeLa; MTT; 30 µM; 72 h): 86.8%
C=CC(=O)NC1CCN(c2ncc3ncnc(Nc4ccc(Oc5ccc6c(c5)ncn6C)c(C)c4)c3n2)CC1 — EC50 (HPAC): 35.1 nM
COc1cc2ncnc(Nc3ccc4c(c3)/C(=C/c3cccc(Cl)c3)C(=O)N4C)c2cc1OC — IC50 (H22; MTT): 3840 nM
Cc1cccc(/C=C/C(=O)Nc2cccc(-c3ccnc(N4CCC(O)CC4)c3)c2)c1 — inhibition (HeLa; MTT; 5 µM): 54.9%
Cc1nc(N(Cc2ccccc2)c2ccc3c(c2)/C(=C/c2ccccc2)C(=O)N3Cc2ccccc2)c2ccccc2n1 (mixture of isomers) — IC50 (H22; MTT): 880 nM
Cc1cccc(/C=C/C(=O)Nc2cccc(-c3ccnc(N4CCOCC4)c3)c2)c1 — inhibition (HeLa; MTT; 5 µM): 24.1%
Cc1c(C(=O)O)ccc2c3n(nc12)[C@@H]1[C@H](C3)N(CC2CC2)[C@@]2(C(=O)Nc3cc(Cl)ccc32)[C@H]1c1cccc(Cl)c1F — GI50 (U2OS): > 90 nM
COc1cccc(CNC[C@@](C)(O)[C@@H]2CC[C@@H](C)C[C@H]2OCc2ccccc2)c1 — inhibition (HeLa; MTT; 30 µM; 72 h): 97.9%
O=C(C=Cc1cccc(F)c1)Nc1cc(-c2ccnc(N3CCC(O)CC3)c2)ccn1 — inhibition (HeLa; MTT; 5 µM): 82.7%
